Measured values from paper PMC10883021 (ACS Omega, 2024).
Read-outs that look alike come from different tables or passages of the source.

Tests used:
[1] = test system: T47D breast cancer cell line; test: MTT cell viability assay, T47D breast cancer cells; type: cell-based, human; settings: 48 h, read-out: IC50 on T47D
How it was run: (§1)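 Cells grown in DMEM with 10% FBS, 100 units/ml penicillin/streptomycin and 2 mM L-glutamine at 37 °C, 5% CO₂. 5 × 10³ cells/well were seeded and attached overnight, then given test compound at 0–200 μM for 48 h. MTT was added for 4 h at 37 °C and absorbance read at 570 nm. Viability was taken relative to untreated control cells. Mean ± SD from at least three independent experiments.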

[2] = test system: MDA-MB-231 breast cancer cells; settings: 0–100 μM; cited from earlier work
[3] = test system: MDA-MB-231 breast cancer cell line; test: MTT cell viability assay, MDA-MB-231 breast cancer cells; type: cell-based, human; settings: read-out: IC50 on MDA-MB-231
How it was run: as §1

[4] = test system: MCF-7 breast cancer cells; settings: 0–100 μM; cited from earlier work
[5] = test system: HaCaT human keratinocyte cell line; test: MTT cell viability assay, HaCaT control cells; type: cell-based; settings: 48 h, read-out: IC50 on HaCaT (human fibroblasts in text)
How it was run: as §1

IC50 ([1]; Homo sapiens, T47D) [µM] | IC50 ([3]; Homo sapiens, MDA-MB-231, 48 h) [µM] | IC50 ([1]; MTT, 0–200 μM) [µM] | IC50 ([3]; MTT, 48 h, 0–200 μM) [µM] | Molecule | cytotoxic effect on MDA-MB-231 [2] | cytotoxic effect on MCF-7 [4] | IC50 ([5]; Homo sapiens, HaCaT) [µM] | IC50 ([5]; MTT, 0–200 μM) [µM]
67.7 ± 5.9 | 67.2 ± 5.72 |  |  | O=Cc1ccc(O)c(O)c1 [Compound 11, 3,4-dihydroxybenzaldehyde] | did not show an anticancer effect | did not show an anticancer effect | 115 ± 7.69 | 
 |  |  |  | COc1cc([C@@H]2c3cc4c(cc3[C@@H](O[C@@H]3O[C@@H]5CO[C@@H](C)O[C@H]5[C@H](O)[C@H]3O)[C@H]3COC(=O)[C@H]23)OCO4)cc(OC)c1O [etoposide, reference compound] |  |  | 4.86 ± 0.35 | 
 |  | 44.4 ± 2.7 | 63.8 ± 10.3 | coelonin [Compound 10] |  |  |  | 114 ± 7.65
